# Laboratory results as given in PMC6085501 (EBioMedicine, 2018).
# B1: ISM: secreted proapoptotic protein, high-affinity ligand of cell-surface GRP78 (protein, UniProt B1AKI9 30-464, looked up)
# Isthmin-1: ADGPDAAAGNASQAQLQNNLNVGSDTTSETSFSLSKEAPREHLDHQAAHQPFPRPRFRQETGHPSLQRDFPRSFLLDLPNFPDLSKADINGQNPNIQVTIEVVDGPDSEADKDQHPENKPSWSVPSPDWRAWWQRSLSLARANSGDQDYKYDSTSDDSNFLNPPRGWDHTAPGHRTFETKDQPEYDSTDGEGDWSLWSVCSVTCGNGNQKRTRSCGYACTATESRTCDRPNCPGIEDTFRTAATEVSLLAGSEEFNATKLFEVDTDSCERWMSCKSEFLKKYMHKVMNDLPSCPCSYPTEVAYSTADIFDRIKRKDFRWKDASGPKEKLEIYKPTARYCIRSMLSLESTTLAAQHCCYGDNMQLITRGKGAGTPNLISTEFSAELHYKVDVLPWIICKGDWSRYNEARPPNNGQKCTESPSDEDYIKQFQEAREY
# Assays:
# [1] = biological target: Glucose regulated protein 78 kDa (GRP78), recombinant protein immobilised for SPR (UniProt P11021); assay: SPR
# [2] = tested on: human HBT 3477 breast cancer; settings: 250 μg/mouse, nude mice; cited from earlier work
# HUVECs = assay: Cell Death Detection ELISA; format: cell-based, human; settings: 100 μM, 24 h
# In short: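 HUVECs (passages 5–10) seeded at 1–1.5 × 10^4 cells/well and pre-starved 3 h in 2% FBS medium. Co-treated with 100 μM test peptide plus 15 ng/ml VEGF for 24 h. Apoptosis read as cytoplasmic histone-associated DNA fragments by photometric ELISA at 405 nm. Fold change taken against VEGF-only cells set as 1. Mean ± SEM, at least three independent experiments, ANOVA.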
# Cell-surface GRP78 = settings: ISM protein as ligand of cell-surface GRP78; cited from earlier work
# Chain of UniProt P11021 (P11021 19-654): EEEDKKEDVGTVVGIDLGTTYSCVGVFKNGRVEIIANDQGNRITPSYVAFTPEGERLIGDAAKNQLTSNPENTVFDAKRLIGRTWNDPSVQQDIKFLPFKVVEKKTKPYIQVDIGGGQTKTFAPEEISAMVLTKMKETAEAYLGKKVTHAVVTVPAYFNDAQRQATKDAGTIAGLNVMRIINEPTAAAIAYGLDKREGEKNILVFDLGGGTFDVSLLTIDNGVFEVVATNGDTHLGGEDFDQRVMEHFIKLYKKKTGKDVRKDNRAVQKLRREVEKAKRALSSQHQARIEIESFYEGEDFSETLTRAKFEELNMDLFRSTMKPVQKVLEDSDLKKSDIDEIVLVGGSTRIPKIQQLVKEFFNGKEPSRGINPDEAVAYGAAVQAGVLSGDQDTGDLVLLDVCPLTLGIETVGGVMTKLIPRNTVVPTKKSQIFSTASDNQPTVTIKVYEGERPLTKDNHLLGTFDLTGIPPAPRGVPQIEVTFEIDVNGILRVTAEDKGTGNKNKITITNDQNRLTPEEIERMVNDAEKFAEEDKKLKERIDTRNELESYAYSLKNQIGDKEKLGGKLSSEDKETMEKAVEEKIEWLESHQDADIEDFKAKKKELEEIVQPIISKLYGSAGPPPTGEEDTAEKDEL
molecule,measurement,setting,value
"BC71, cyclic peptide c[(bA)(k)RKD(2-D-Nal)]",Kd,[1],211 µM
cilengitide,suppression of tumor growth as single agent,[2],ineffective
cyclo(KRAAF) [GR35],proapoptotic activity towards HUVECs (in words),HUVECs,significantly reduced its proapoptotic activity
cyclo(KRKDF) [GR16],"apoptosis, relative fold change","HUVECs; HUVECs, Cell Death Detection ELISA, Fig. 1a legend",over 1.4
B1,Kd,Cell-surface GRP78,0.0086 µM
